Bioassay records: PubChem, several laboratories
T cruzi inh = T. cruzi replication inhibition. T. cruzi beta-gal in NIH3T3, luminescence, 90 h. inhibition, % (no concentration beside the values). AID 1885. 300,000 tested, 1.4% active;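 active = mean inhibition across valid replicates above about 55%, limit read from the data; inconclusive = mean below that limit but half or more replicates reach it; inactive = mean below it, under half of replicates reach it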;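 also: signal also drops with host cell toxicity which is not excluded here; 0% = plate median of DMSO wells and 100% = zero luminescence signal; higher percent means less beta-gal luminescence so fewer parasites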
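compound dosing = single 50 nL compound addition per well in DMSO | material = NIH/3T3 host cells with β-galactosidase reporter T. cruzi | input = 5,000 host fibroblasts per well | timing = ≥90 h infection period, 3 h prior cell attachment | read-out basis = percent inhibition of parasite-derived β-gal signal | detection = GalScreen β-gal luminescence, detergent lysis, 60 min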
GPR7 antagonist = human neuropeptides B/W receptor 1 antagonism; P48145; GPR7-expressing cells, fluorescence antagonist assay; inhibition, % at 4.4 µM; 290,000 tested, 1.1% active; in the data active = inhibition above about 16%, passing the limit was not always enough;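 also: cells stimulated with the agonist NPW; 0% = agonist with vehicle and 100% = vehicle without agonist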
Target sequence (P48145 whole entry, looked up): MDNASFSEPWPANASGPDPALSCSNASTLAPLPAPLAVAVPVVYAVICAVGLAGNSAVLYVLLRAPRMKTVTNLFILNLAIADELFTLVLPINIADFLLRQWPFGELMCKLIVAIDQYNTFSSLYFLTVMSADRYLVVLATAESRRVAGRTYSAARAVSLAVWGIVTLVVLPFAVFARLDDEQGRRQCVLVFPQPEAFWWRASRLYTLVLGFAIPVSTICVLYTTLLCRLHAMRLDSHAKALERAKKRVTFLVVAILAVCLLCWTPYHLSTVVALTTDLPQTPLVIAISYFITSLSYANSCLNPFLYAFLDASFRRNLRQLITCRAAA
HSF1 activator = increases HSF-1 driven luciferase reporter signal; NIH3T3-HGL HSF-1 luciferase reporter, MG132, 8 h; 100% = twice DMSO control signal; activation, % at 9 µM; 300,000 tested, 1.7% active;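 active = mean replicate activation of at least 50% with a set share of replicates each reaching 50%; inconclusive = only one of those two conditions met; inactive = mean below 50% and too few replicates reaching it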;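 also: 0% = median of the neutral control wells and 100% = twice that signal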
Jurkat NFkB inh = inhibitors of the PMA/ionomycin-induced NF-kB reporter in Jurkat cells; AID 435003; PMA/ionomycin-induced NF-kB luciferase reporter, luminescence; inhibition, % at 4 µM; 330,000 tested, 0.53% active; in the data active = inhibition above about 50%
HSF1 inhib = HSF1 inhibition. NIH3T3-HGL HSE-luciferase, MG132-induced, luminescence 8 h; stronger effect = lower value. activity change, negative = inhibition, % at 7.5 µM (by protocol). 300,000 tested, 0.77% active. AID 2098;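 active = more than half of replicate wells show activity change below -50%, luminescence cut by over half; inconclusive = some wells, but at most half, below -50%; inactive = no replicate well below -50%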;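 also: luciferase reports HSF-1 transcriptional activity via heat shock element; 0% = median of DMSO wells and -100% = zero luminescence signal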
697 NFkB inh = inhibitors of the PMA/ionomycin-induced NF-kB reporter in 697 B cells; 697 B-cell NF-kB luciferase reporter, 16 h; inhibition, % at 4 µM; 330,000 tested, 0.33% active; in the data active = inhibition above about 35%
Starred values were filed as active, the others as inactive; ? = inconclusive; · = no result given. In the library only some 4.8% were active in any assay of this set; here they are far more common.

SMILES	T cruzi inh	GPR7 antagonist	HSF1 activator	Jurkat NFkB inh	HSF1 inhib	697 NFkB inh
COCCCNC(=O)CCCn1c(=O)c2ccccc2n(CC(=O)Nc2c(C)cccc2C)c1=O	2	-2	16	0	-1	11
COc1ccc2[nH]c(=O)c(CN(Cc3ccco3)C(c3nnnn3Cc3ccccc3)C(C)C)cc2c1 (stereo not drawn)	76*	0	30	-9	3	0
CCOc1ccc(NCc2nc3ccccc3n2CCOc2ccccc2)cc1	25	4	-61	·	-52*	·
COC(=O)C(=Cc1ccc(OCc2ccc([N+](=O)[O-])cc2)c(OC)c1)C(=O)OC	-15	-10	278*	-93	181	29
C=Cc1cccc(NC(=O)COc2ccccc2)c1	-14	2	57*	1	23	18
Cc1ccc(S(=O)(=O)N2CCN(C(C)CC(=O)O)CC2)cc1 (stereo not drawn)	4	-8	2	-28	-3	19
CCC1CCCCN1CCCNC(=O)Cn1c2ccccc2c2nc(=O)cc(C)n21 (stereo not drawn)	-2	-18	64*	11	40	-11
C/C(Cn1cnc([N+](=O)[O-])n1)=N\NC(=O)c1ccncc1	49	2	35	-16	7	-11
COc1ccccc1/C=C/C(=O)OCCCN(C)C	66*	-11	-22	-11	-13	4
C[C@H](NC(=O)c1ccccc1Cl)C(=O)NCCc1ccc(S(N)(=O)=O)cc1	-1	-18	56*	11	7	21
COc1ccc(C(CCN)c2ccc3c(c2)OCO3)cc1 (stereo not drawn)	60*	12	6	5	1	-29
O=C(Cc1coc2ccc3ccccc3c12)NC1CCCc2ccccc21 (stereo not drawn)	40	4	65*	6	35	-5
COc1cc(CNc2ccccc2)c([N+](=O)[O-])cc1OC	-6	-20	-5	-20	6	-44
CC(C)Cn1c(SC(C)C(=O)NCC2CCCO2)nc2ccc(Cl)cc2c1=O (stereo not drawn)	·	·	·	-3	·	7
Cc1ccc(-c2nc(N3CCOCC3)sc2C(=O)N2CCCCC2)cc1	-7	25*	11	-26	2	-11
CCOc1ccccc1-n1nnnc1SCC(=O)NCc1ccco1	-18	-9	4	-1	1	10
CCOC(=O)c1ccc(CNC(=O)C2CCC(=O)N(Cc3cccc(OC)c3)C2)o1 (stereo not drawn)	-2	18	-5	-4	-3	-1
O=S(=O)(NCC1NCCc2ccccc21)c1ccccc1 (stereo not drawn)	14	-15	-3	-5	7	-13
CCCCOc1cccc(C2C(C(=O)c3cccs3)=C(O)C(=O)N2Cc2cccnc2)c1 (stereo not drawn)	-1	-9	-73	-9	-64*	7
COc1cccc(CSc2nc3ccccc3[nH]2)c1	-9	-3	112*	-83	63	-61
Cc1ccc(C)c(C(=O)CCC(=O)N2CCN(c3cccc(C(F)(F)F)c3)CC2)c1	·	·	·	2	·	8
CCN(CC(=O)Nc1ccccc1OC)CC(=O)Nc1sccc1C#N	3	-10	18	2	4	4
O=c1c2ccc([N+](=O)[O-])cc2ncn1CCOc1cccc(Br)c1	67*	-3	26	21	8	13
CN(Cc1ccccc1)C(=O)c1cc2ccccc2o1	-7	1	4	-61	-4	-60
CCc1ccc(-c2nc(CS(=O)CC(=O)NCc3cccnc3)c(C)o2)cc1 (stereo not drawn)	-14	4	-78	2	-74*	0
SMILES	T cruzi inh	GPR7 antagonist	HSF1 activator	Jurkat NFkB inh	HSF1 inhib	697 NFkB inh
CC(c1ccon1)N(C)C(=O)CCc1nnc(CCCCc2ccccc2)o1 (stereo not drawn)	5	-11	0	-7	-3	5
O=C(c1c[nH]c(C(=O)N2CCN(c3ccccc3F)CC2)c1)c1cccc(Cl)c1Cl	60*	5	6	·	11	·
CC12c3ccccc3C(c3ccccc31)C1C(=O)N(Cc3cccnc3)C(=O)[C@H]12 (stereo partly drawn)	51	-2	70*	-3	29	8
CN(C)CCNC(=O)c1cc(Sc2ccc(F)cc2)nc2ccccc12	65*	12	3	16	-5	1
COc1ccc(C(=O)NCCNC(=O)c2ccc(OC)cc2)cc1	-12	·	-7	6	-6	3
COc1cc(OC)cc(C(=O)Nc2ccc(S(=O)(=O)Nc3nc(C)cc(C)n3)cc2)c1	0	-13	18	6	8	16
Nc1ccc(-c2nc3ccc(C(=O)O)cc3s2)cc1	-6	-2	-50	·	-41	·
O=C(NC1CCCC1)C(c1ccccn1)N(C(=O)c1csnn1)c1ccccc1Cl (stereo not drawn)	3	-13	31	-12	1	12
OCc1ccnc2c(O)cccc12	57*	-7	-5	1	-2	-1
CC(C)c1ccc(C2C3=C(CC(C)(C)CC3=O)NC3=C2C(=O)c2ccccc23)cc1 (stereo not drawn)	58*	-8	33	6	11	1
CC(=O)c1ccc(NC(=O)c2ccc([N+](=O)[O-])o2)cc1	6	-12	91*	16	94	10
Cc1ccc(Cl)c2c1=NC(=O)C=2c1[nH]c(=S)[nH]c1O	-8	-1	126*	5	58	-13
COc1ccc(Cl)cc1S(=O)(=O)N1CCN(C(=O)c2n[nH]c(=O)c3ccccc23)CC1	·	·	·	19	·	15
Cc1cccc(OCc2nnc(SCCC(=O)O)n2-c2ccccc2)c1	-9	-12	-4	0	-4	11
Nc1ccc2nc3c(=O)n(CCc4ccccc4)c(=O)[nH]c3nc2c1	-2	7	20	5	7	19
Cc1onc(-c2c(F)cccc2Cl)c1C(=O)N(C)CCc1ccccn1	3	-2	-1	-8	-4	0
CN(C)CCN(C(=O)C1CCN(S(=O)(=O)c2cccs2)CC1)c1nc2ccccc2s1	?	·	4	-16	6	-3
Cc1ccc2[nH]c(=O)c(C(c3nnnn3C(C)(C)C)N(Cc3ccco3)CC3CCCO3)cc2c1 (stereo not drawn)	60*	-15	-3	-16	-1	4
Cc1ccc(NC(=O)CCN2C(=O)C3CCCCC3C2=O)cc1[N+](=O)[O-] (stereo not drawn)	-12	·	-63	4	-53*	12
NC(=S)N/N=C/c1cccc(/C=N/NC(N)=S)c1	-4	-7	2	7	-7	28
CC(C)c1nnc(NC(=O)c2nc(S(=O)(=O)Cc3ccccc3)ncc2Cl)s1	-22	-9	-87	0	-86*	-66
